Source: ChEMBL document CHEMBL1833859, “Discovery of novel imidazo[1,2-a]pyrazin-8-amines as Brk/PTK6 inhibitors” (Bioorg Med Chem Lett, 2011)

Assays:
[1] = Inhibition of CYP; assay type: ADME
[2] = Intrinsic clearance in human Hepatocytes assessed as per million cells; assay type: ADME, cell-based, Liver, Hepatocyte
[3] = AUC (0 to 6 hrs) in mouse at 100 mg/kg, po; assay type: ADME, organism-based; set-up: time < 6 hr, dose 100 mg/kg, route oral; conditions: plasma
Outline: (§1)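 Mouse pharmacokinetics, 15 animals per dose group, dosed intraperitoneally at 30 mg/kg or orally at 10, 30 or 100 mg/kg. Plasma levels were followed from 0 to 6 h.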

[4] = Tmax in mouse at 100 mg/kg, po; assay type: ADME, organism-based; set-up: dose 100 mg/kg, route oral; conditions: in vivo; outline: as §1
[5] = molecular target: Tyrosine-protein kinase Lck (Homo sapiens, UniProt P06239); experiment: Inhibition of LCK
Tyrosine-protein kinase Lck, sequence (P06239 whole entry): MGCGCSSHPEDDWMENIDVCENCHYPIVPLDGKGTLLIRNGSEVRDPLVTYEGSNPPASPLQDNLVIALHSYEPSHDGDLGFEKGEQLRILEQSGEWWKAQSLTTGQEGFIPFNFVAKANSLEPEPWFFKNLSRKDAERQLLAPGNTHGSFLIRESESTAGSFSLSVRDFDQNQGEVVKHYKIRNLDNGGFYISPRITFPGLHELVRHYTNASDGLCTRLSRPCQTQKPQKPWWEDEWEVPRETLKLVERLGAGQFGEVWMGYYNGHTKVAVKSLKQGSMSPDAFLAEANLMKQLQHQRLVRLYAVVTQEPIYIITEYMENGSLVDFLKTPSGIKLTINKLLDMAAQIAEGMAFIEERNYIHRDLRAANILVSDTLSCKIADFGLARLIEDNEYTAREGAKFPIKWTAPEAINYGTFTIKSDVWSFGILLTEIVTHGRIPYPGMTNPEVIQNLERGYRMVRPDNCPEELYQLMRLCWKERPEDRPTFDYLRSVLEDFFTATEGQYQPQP

Aurora kinase B = Aurora kinase B (Homo sapiens, UniProt Q96GD4); experiment: Inhibition of AurB
Aurora kinase B, sequence (Q96GD4 whole entry): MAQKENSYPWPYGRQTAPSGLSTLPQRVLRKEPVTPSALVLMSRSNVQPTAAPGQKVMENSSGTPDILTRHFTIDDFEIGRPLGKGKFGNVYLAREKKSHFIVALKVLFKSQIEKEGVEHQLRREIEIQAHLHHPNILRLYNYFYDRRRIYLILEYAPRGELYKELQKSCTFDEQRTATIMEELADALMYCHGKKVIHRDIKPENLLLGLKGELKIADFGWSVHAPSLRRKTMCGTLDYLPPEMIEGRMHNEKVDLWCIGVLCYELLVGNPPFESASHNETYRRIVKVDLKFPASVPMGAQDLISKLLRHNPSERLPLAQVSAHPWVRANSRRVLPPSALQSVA

[6] = AUC (0 to 6 hrs) in mouse at 10 mg/kg, po; assay type: ADME, organism-based; set-up: time < 6 hr, dose 10 mg/kg, route oral; conditions: plasma; outline: as §1
[7] = Intrinsic clearance in rat Hepatocytes assessed as per million cells; assay type: ADME, cell-based, Liver, Hepatocyte
[8] = Cmax in mouse at 10 mg/kg, po; assay type: ADME, organism-based; set-up: dose 10 mg/kg, route oral; conditions: in vivo; outline: as §1
[9] = Cmax in mouse at 30 mg/kg, ip; assay type: ADME, organism-based; set-up: dose 30 mg/kg, route intraperitoneal; conditions: in vivo; outline: as §1
[10] = AUC (0 to 6 hrs) in mouse at 30 mg/kg, ip; assay type: ADME, organism-based; set-up: time < 6 hr, dose 30 mg/kg, route intraperitoneal; conditions: plasma; outline: as §1
[11] = Tmax in mouse at 10 mg/kg, po; assay type: ADME, organism-based; set-up: dose 10 mg/kg, route oral; conditions: in vivo; outline: as §1
[12] = Tmax in mouse at 30 mg/kg, ip; assay type: ADME, organism-based; set-up: dose 30 mg/kg, route intraperitoneal; conditions: in vivo; outline: as §1
[13] = Tmax in mouse at 30 mg/kg, po; assay type: ADME, organism-based; set-up: dose 30 mg/kg, route oral; conditions: in vivo; outline: as §1
[14] = Cmax in mouse at 30 mg/kg, po; assay type: ADME, organism-based; set-up: dose 30 mg/kg, route oral; conditions: in vivo; outline: as §1
[15] = Cmax in mouse at 100 mg/kg, po; assay type: ADME, organism-based; set-up: dose 100 mg/kg, route oral; conditions: in vivo; outline: as §1
[16] = AUC (0 to 6 hrs) in mouse at 30 mg/kg, po; assay type: ADME, organism-based; set-up: time < 6 hr, dose 30 mg/kg, route oral; conditions: plasma; outline: as §1

Cc1cn2c(-c3cn[nH]c3)cnc2c(Nc2ccc(C(=O)N3CCNCC3)cc2F)n1
IC50 [1]: > 20 µM
hepatocyte CLint [2]: 2 µL/min/1e6 cells
AUC(0-t) at 6 h [3]: 8.1 µM·h
Tmax [4]: 4 h
IC50 [5]: > 20 µM
IC50 (Aurora kinase B): > 20 µM
AUC(0-t) at 6 h [6]: 0.1 µM·h
hepatocyte CLint [7]: 5.3 µL/min/1e6 cells
Cmax [8]: 40 nM
Cmax [9]: 17900 nM
AUC(0-t) at 6 h [10]: 17.1 µM·h
Tmax [11]: 6 h
Tmax [12]: 0.5 h
Tmax [13]: 2 h
Cmax [14]: 420 nM
Cmax [15]: 1600 nM
AUC(0-t) at 6 h [16]: 1.4 µM·h
